APJ agonist: APJ receptor agonism; CHO-K1 APJ PathHunter beta-arrestin, luminescence; 0% DMSO wells, 100% apelin; activation, % at 20 µM; actives 0.11% (n = 330,000); AID 2520;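 active = activation more than six SD over the plate average, tested at 20 µM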
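Test system: CHO-K1 APJ beta-arrestin complementation cell line. Amount: cell density 1000 per well. Controls: DMSO negative, 10 nM Apelin-13 positive. Signal: luminescent beta-gal fragment complementation, chemiluminescent substrate. Read-out basis: agonist-driven arrestin binding to APJ. Timing: compound stimulation 90 min at 25 °C, detection 60 min.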
APJ antagonist: blocks the human apelin receptor APJ | P35414 | CHO-K1 APJ beta-arrestin complementation, luminescence | inhibition, % at 20 µM | actives 0.32% (n = 330,000) | AID 2521;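 active = inhibition above about 40% at 20 µM, limit read from the data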;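 note: cells challenged with 10 nM apelin-13 agonist together with compound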
CXCR6 inh: CXCR6 (human) receptor inhibition; O00574; CHO-K1 PathHunter CXCR6 beta-arrestin, luminescence; inhibition, % at 20 µM; actives 0.36% (n = 360,000); AID 602244; in the data active = inhibition above about 34%, passing the limit was not always enough;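 note: antagonist mode with CXCL16 agonist at 10 nM final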
Target sequence (O00574 whole entry, looked up): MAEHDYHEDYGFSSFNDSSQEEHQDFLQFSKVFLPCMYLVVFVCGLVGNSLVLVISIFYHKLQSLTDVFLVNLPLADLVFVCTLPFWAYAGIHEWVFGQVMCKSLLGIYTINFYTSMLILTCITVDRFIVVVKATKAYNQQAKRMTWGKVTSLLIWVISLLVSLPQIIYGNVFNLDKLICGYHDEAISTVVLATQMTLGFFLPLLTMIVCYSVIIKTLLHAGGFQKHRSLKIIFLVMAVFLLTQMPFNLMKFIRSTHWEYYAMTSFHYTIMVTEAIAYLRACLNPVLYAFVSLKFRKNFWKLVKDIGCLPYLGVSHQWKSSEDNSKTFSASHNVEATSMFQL
CCR6 antagonist: CCR6 (human) receptor antagonism; AID 493098; P51684; CHO-K1 CCR6 PathHunter beta-arrestin, luminescence, CCL20-stimulated; actives 0.49% (n = 340,000); inhibition, % at 20 µM;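 active = compounds whose inhibition of the agonist-driven luminescence signal at 20 µM reaches about 50%, limit read from the data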;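 note: cells stimulated with CCL20 at 14 nM final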
EBI2 block: EBI2 (human) antagonism. P32249. EBI2 beta-arrestin recruitment, luminescence, 7a,25-OHC stimulated. inhibition, % at 5 µM. actives 0.81% (n = 360,000). AID 651636; in the data active = inhibition above about 38%;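 note: enzyme fragment complementation signal reports receptor beta-arrestin coupling in cells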
Target sequence (P32249 whole entry, looked up, the tested form may be a part): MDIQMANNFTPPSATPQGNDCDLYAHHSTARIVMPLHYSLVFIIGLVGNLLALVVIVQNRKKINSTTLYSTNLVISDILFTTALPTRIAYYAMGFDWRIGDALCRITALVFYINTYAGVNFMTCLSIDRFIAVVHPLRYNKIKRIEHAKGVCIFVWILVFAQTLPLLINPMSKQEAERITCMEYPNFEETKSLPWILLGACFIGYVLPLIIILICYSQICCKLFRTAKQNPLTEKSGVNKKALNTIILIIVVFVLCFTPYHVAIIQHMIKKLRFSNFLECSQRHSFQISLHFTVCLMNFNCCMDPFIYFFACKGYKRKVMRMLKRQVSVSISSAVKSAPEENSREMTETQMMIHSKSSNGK
CXCR6 antag conf: confirmation of human CXCR6 receptor antagonists. shares compounds with CXCR6 inh. CHO-K1 CXCR6 PathHunter beta-arrestin, luminescence. inhibition, % at 20 µM. actives 65% (n = 700). AID 602409;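 active = mean inhibition over four retests above 40%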;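 note: receptor stimulated with 10 nM CXCL16 agonist; beta-galactosidase fragment complementation upon beta-arrestin recruitment to receptor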
Of the large screens only hits and unclear results are named; the others gave an inactive call (follow-up assays come after a bar, where shown). Rows were chosen to be rich in hits. Some 1.5% of all compounds tested hit in one or more screens of this group.

COc1ccc(OC)c(/C=C/c2ccc3cccc(O)c3n2)c1	CXCR6 inh 48 (no result: CCR6 antagonist) | CXCR6 antag conf 59
COc1ccccc1NCC(=O)c1ccc(C)c(C)c1	CXCR6 inh 52, CCR6 antagonist 82 | CXCR6 antag conf inactive
Cc1c(COc2ccc3ccccc3c2)nnn1CC(=O)NS(=O)(=O)c1ccccc1C(F)(F)F	none (no result: APJ agonist, APJ antagonist, CCR6 antagonist)
CCCCOc1ccc(C(=O)NCC(=O)NCCCn2nc(C)cc2C)cc1	none
COc1ccc(N(CC(=O)Nc2cccc(C(C)=O)c2)S(=O)(=O)c2ccc(NC(C)=O)cc2)cc1	none
NS(=O)(=O)c1cccc(NC(=O)CSc2nnc3n2CCCCC3)c1	none
Cn1cc(CNC(=O)C2CCCCC2)cn1	CXCR6 inh 43 | CXCR6 antag conf inactive
Cn1cnc([N+](=O)[O-])c1S(=O)(=O)Nc1ccccc1	none (no result: APJ agonist, APJ antagonist)
Cc1nnc(Sc2cc(NCCCO)c([N+](=O)[O-])c3nonc23)s1	CXCR6 inh 67, CCR6 antagonist 92 (no result: APJ agonist, APJ antagonist) | CXCR6 antag conf 100
CN(C)CC1CC/C(=C\c2ccc(O)cc2)C1=O (configuration not stated)	CXCR6 inh 75, CCR6 antagonist 86 (no result: APJ agonist, APJ antagonist) | CXCR6 antag conf 77
COc1ccc(N(CC(=O)Nc2cc(C)ccc2C)S(=O)(=O)c2c(C)noc2C)cc1	none
CS(=O)(=O)N1CCN(C(=O)Cc2ccc(Br)cc2)CC1	none
COc1ccc(SC[C@H](Cc2ccccc2)N2CC[C@@H](C(C)(C)C)CCC2=O)cc1	none
Cc1ccc(OCC(=O)NNC(=S)NC(=O)C2CC2)c(C)c1	CXCR6 inh 45 (no result: CCR6 antagonist) | CXCR6 antag conf 41
CCC1CN(C(=O)N2CCC(C(=O)NCc3cc(OC)c(OC)c(OC)c3)CC2)c2ccccc2O1 (configuration not stated)	none
COc1ccc2nc(-n3c(O)c(C4=c5ccccc5=NC4=O)[nH]c3=S)sc2c1	CXCR6 inh 64, CCR6 antagonist 78 (no result: APJ agonist, APJ antagonist) | CXCR6 antag conf 52
O=C(COC(=O)c1ccco1)NCCNC(=O)COC(=O)c1ccco1	CXCR6 inh 36 | CXCR6 antag conf inactive
COc1ccc(S(=O)(=O)Nc2cc(SCC(=O)O)c(O)c3ccccc23)cc1	none
Cn1cnc([N+](=O)[O-])c1S(=O)(=O)Oc1ccccc1	CXCR6 inh 42 (no result: APJ agonist, APJ antagonist) | CXCR6 antag conf 60
CCN1C(=O)[C@H]2[C@@H](c3ccc(C(F)(F)F)cc3)N[C@]3(CCCN(Cc4ccco4)C3=O)[C@H]2C1=O	CXCR6 inh 55 (no result: APJ agonist, APJ antagonist, CCR6 antagonist) | CXCR6 antag conf inactive
NC(=S)N/N=C/c1ncc(C(F)(F)F)cc1Cl	APJ antagonist 58, CXCR6 inh 61, CCR6 antagonist 74 | CXCR6 antag conf 90
COc1ccc(/C=C2/CCC(CN3CCOCC3)C2=O)cc1 (configuration not stated)	CXCR6 inh 70, CCR6 antagonist 87 (no result: APJ agonist, APJ antagonist) | CXCR6 antag conf 70
O=C1/C(=C\c2ccccc2)CCC/C1=C/c1ccccc1	none (no result: APJ agonist, APJ antagonist)
O=C1C=CC2C3C(=O)N(c4ccccc4)C(=O)C3C1N2Cc1ccccc1 (configuration not stated)	CXCR6 inh 51, CCR6 antagonist 59 (no result: APJ agonist, APJ antagonist) | CXCR6 antag conf 45
Cc1ccc(N(CC(=O)N(C)Cc2ccccc2)S(C)(=O)=O)cc1C	none
COc1cc(/C=C(\C#N)c2nc3ccccc3o2)ccc1O	CXCR6 inh 49, CCR6 antagonist 55 | CXCR6 antag conf 43
Cc1ccc(NC(=O)C2=C(c3ccccc3)S(=O)(=O)CCS2(=O)=O)cc1	CXCR6 inh 48 (no result: CCR6 antagonist) | CXCR6 antag conf 53
CC1=CC(C)(C)Nc2ccc(OC(=O)c3cccnc3)cc21	none
NNC(=O)c1cccc(COc2ccc3c(c2)CCC3)c1	CXCR6 inh 49 | CXCR6 antag conf inactive
O=[N+]([O-])c1cc2oc3c(c2c(C=NCc2ccccc2)c1O)CCCC3	CXCR6 inh 44 | CXCR6 antag conf 59
C/C(=C\C(=O)c1ccccc1)NNC(=O)c1ccc(Cl)cc1	CXCR6 inh 46, CCR6 antagonist 55 | CXCR6 antag conf inactive
O=C(CSc1ccccn1)Nc1ccc(NC(=O)CSc2ccccn2)cc1	CXCR6 inh 87 | CXCR6 antag conf inactive
CC1=C(C)CC2C(C1)C(=O)c1ccc(Br)cc1S2(=O)=O (configuration not stated)	CXCR6 inh 72, CCR6 antagonist 84 | CXCR6 antag conf 41
COc1cc(/C=C/C(=O)c2ccc(C)c([N+](=O)[O-])c2)cc(OC)c1O	CXCR6 inh 43, CCR6 antagonist 68 | CXCR6 antag conf 55
COc1cccc(NC(=O)CN(C)C(=O)c2ccc(OCc3ccccc3)c(OC)c2)c1	none
COc1ccc(Cn2cc(CN3CCOCC3)nn2)cc1	none (no result: APJ agonist, APJ antagonist, CCR6 antagonist)
O=C(COC(=O)/C=C/c1cccc(F)c1)NC(=O)NCc1ccccc1	none
Cc1ccc(Nc2ccc([N+](=O)[O-])ccc2=O)cc1	none
CN(C)CCCN(C(=O)CCS(=O)(=O)c1ccccc1)c1nc2cc3c(cc2s1)OCO3	CXCR6 inh 40, CCR6 antagonist 50, EBI2 block 42 | CXCR6 antag conf 57
Cn1nc(C(=O)OCC(=O)Nc2ccc(SC(F)F)cc2)c2ccccc2c1=O	none
CCOc1cccc(-c2cc(NCCc3ccccn3)n3nccc3n2)c1	none (no result: APJ agonist, APJ antagonist, CCR6 antagonist)
N/C(Cc1cccc2ccccc12)=N\OC(=O)c1ccccc1F	none
Cc1nnc(N2CCCC(C(=O)NCc3ccc(OC(C)C)cc3)C2)c2nn(-c3ccccc3)c(C)c12 (configuration not stated)	none
Cc1ccc(C)c(N/C=C(\C#N)c2nc3ccccc3o2)c1	none
C/C(=N\Nc1nc2ccccc2[nH]1)c1ccccn1	CXCR6 inh 42 (no result: CCR6 antagonist) | CXCR6 antag conf 70
Cc1nnc(Sc2cc(NCCO)c([N+](=O)[O-])c3nonc23)s1	CXCR6 inh 71, CCR6 antagonist 68 (no result: APJ agonist, APJ antagonist) | CXCR6 antag conf 76
Nc1ccc(-c2nc3ccccc3o2)cc1	none
CCCc1ccc(OC(=O)c2cccs2)cc1	CXCR6 inh 50 | CXCR6 antag conf inactive
Cc1ccc(S(=O)(=O)c2ccc([N+](=O)[O-])cn2)cc1	CXCR6 inh 55 (no result: CCR6 antagonist) | CXCR6 antag conf 74
CN(CC(=O)NCc1ccco1)CC(=O)Nc1cc(S(C)(=O)=O)ccc1Cl	none
CCOC(=O)c1cc(-c2ccc(F)cc2)nc2c1c(=O)[nH]c(=O)n2Cc1ccccc1	none
NS(=O)(=O)c1ccc(CNC(=O)NC23CC4CC(CC(C4)C2)C3)cc1	CXCR6 inh 61 | CXCR6 antag conf inactive
CC1=CC(C)(C)N2C(=O)C(=Nc3ccc(O)cc3)c3cccc1c32	CXCR6 inh 48 | CXCR6 antag conf 48
Cc1noc(C)c1NC(=O)Nc1cccc2c1O[C@H](CN(C)S(=O)(=O)c1cn(C)cn1)[C@@H](C)CN([C@H](C)CO)C2=O	CXCR6 inh 45 | CXCR6 antag conf inactive
COC(=O)c1cc(=O)n(-c2ccc(F)cc2)c(=Nc2ccc(F)cc2)s1	none
Cn1cnc([N+](=O)[O-])c1S(=O)(=O)c1cccc(Cl)c1	CXCR6 inh 49, CCR6 antagonist 59 | CXCR6 antag conf 65
Cc1cc(S(=O)(=O)c2ccc([N+](=O)[O-])cn2)ccc1Br	none

Screening results: PubChem BioAssay, Sanford-Burnham Center for Chemical Genomics
